Assay results: ChEMBL document CHEMBL1140087, “Synthesis and structure-activity relationship studies of cytotoxic ester and ether anhydrovinblastine derivatives” (J Nat Prod, 2008)
pIC50: −log10 of the molar value.

Tests used:
A549 = test: Cytotoxicity against human A549 cells after 72 hrs by SRB assay; type: functional, cell-based; conditions: A549, 72 h
In short: (§1)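 Ditartrate salts tested. ATCC cells seeded at 6000/well, attached overnight, then exposed in triplicate to graded concentrations at 37 °C for 72 h. Fixed with 10% trichloroacetic acid for 60 min at 4 °C, stained with 0.4% w/v SRB in 1% acetic acid for 15 min, dye solubilised in Tris buffer, A515 read. IC50 for 50% growth inhibition by Logit method. Anhydrovinblastine as positive control.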

HeLa = test: Cytotoxicity against human HeLa cells after 72 hrs by SRB assay; type: functional, cell-based; in short: as §1

Row | Structure (SMILES) | pIC50 (A549) | pIC50 (HeLa)
1 | C=CCOC[C@@]1(O)[C@H](OC(C)=O)[C@]2(CC)C=CCN3CC[C@@]4(c5cc([C@@]6(C(=O)OC)C[C@@H]7C=C(CC)CN(CCc8c6[nH]c6ccccc86)C7)c(OC)cc5N(C)[C@@H]14)[C@@H]32 | 6.91 | 6.79
2 | CCC1=C[C@@H]2CN(CCc3c([nH]c4ccccc34)[C@@](C(=O)OC)(c3cc4c(cc3OC)N(C)[C@H]3[C@@](O)(COCc5ccc(OC)cc5)[C@H](OC(C)=O)[C@]5(CC)C=CCN6CC[C@]43[C@@H]65)C2)C1 | 6.15 | 6.39
3 | CCC1=C[C@@H]2CN(CCc3c([nH]c4ccccc34)[C@@](C(=O)OC)(c3cc4c(cc3OC)N(C)[C@H]3[C@@](O)(COC(=O)C5CC5)[C@H](OC(C)=O)[C@]5(CC)C=CCN6CC[C@]43[C@@H]65)C2)C1 | 7.32 | 7.42
4 | CCCCOC[C@@]1(O)[C@H](OC(C)=O)[C@]2(CC)C=CCN3CC[C@@]4(c5cc([C@@]6(C(=O)OC)C[C@@H]7C=C(CC)CN(CCc8c6[nH]c6ccccc86)C7)c(OC)cc5N(C)[C@@H]14)[C@@H]32 | 6.37 | 6.37
5 | CCC1=C[C@@H]2CN(CCc3c([nH]c4ccccc34)[C@@](C(=O)OC)(c3cc4c(cc3OC)N(C)[C@H]3[C@@](O)(COC(=O)Cc5ccccc5)[C@H](OC(C)=O)[C@]5(CC)C=CCN6CC[C@]43[C@@H]65)C2)C1 | 7.17 | 6.57
6 | CCC1=C[C@@H]2CN(CCc3c([nH]c4ccccc34)[C@@](C(=O)OC)(c3cc4c(cc3OC)N(C)[C@H]3[C@@](O)(COC(=O)c5ccc([N+](=O)[O-])cc5)[C@H](OC(C)=O)[C@]5(CC)C=CCN6CC[C@]43[C@@H]65)C2)C1 | 7.28 | 6.77
7 | CCC1=C[C@@H]2CN(CCc3c([nH]c4ccccc34)[C@@](C(=O)OC)(c3cc4c(cc3OC)N(C)[C@H]3[C@@](O)(COC(=O)c5ccc(Cl)cc5)[C@H](OC(C)=O)[C@]5(CC)C=CCN6CC[C@]43[C@@H]65)C2)C1 | 7.25 | 6.99
8 | CCC(=O)OC[C@@]1(O)[C@H](OC(C)=O)[C@]2(CC)C=CCN3CC[C@@]4(c5cc([C@@]6(C(=O)OC)C[C@@H]7C=C(CC)CN(CCc8c6[nH]c6ccccc86)C7)c(OC)cc5N(C)[C@@H]14)[C@@H]32 | 7.41 | 7.21
9 | CCC1=C[C@@H]2CN(CCc3c([nH]c4ccccc34)[C@@](C(=O)OC)(c3cc4c(cc3OC)N(C)[C@H]3[C@@](O)(COC(=O)c5ccccc5)[C@H](OC(C)=O)[C@]5(CC)C=CCN6CC[C@]43[C@@H]65)C2)C1 | 7.60 | 7.45
10 | CCC1=C[C@@H]2CN(CCc3c([nH]c4ccccc34)[C@@](C(=O)OC)(c3cc4c(cc3OC)N(C)[C@H]3[C@@](O)(COC(C)=O)[C@H](OC(C)=O)[C@]5(CC)C=CCN6CC[C@]43[C@@H]65)C2)C1 | 7.42 | 7.45
11 | CCC1=C[C@@H]2CN(CCc3c([nH]c4ccccc34)[C@@](C(=O)OC)(c3cc4c(cc3OC)N(C)[C@H]3[C@@](O)(COC(=O)c5ccccc5Cl)[C@H](OC(C)=O)[C@]5(CC)C=CCN6CC[C@]43[C@@H]65)C2)C1 | 7.39 | 6.83
12 | CCC1=C[C@@H]2CN(CCc3c([nH]c4ccccc34)[C@@](C(=O)OC)(c3cc4c(cc3OC)N(C)[C@H]3[C@@](O)(COC(=O)C(C)C)[C@H](OC(C)=O)[C@]5(CC)C=CCN6CC[C@]43[C@@H]65)C2)C1 | 7.22 | 7.06
13 | CCC1=C[C@@H]2CN(CCc3c([nH]c4ccccc34)[C@@](C(=O)OC)(c3cc4c(cc3OC)N(C)[C@H]3[C@@](O)(COC(=O)C(C)(C)C)[C@H](OC(C)=O)[C@]5(CC)C=CCN6CC[C@]43[C@@H]65)C2)C1 | 6.74 | 7.02
14 | CCC1=C[C@@H]2CN(CCc3c([nH]c4ccccc34)[C@@](C(=O)OC)(c3cc4c(cc3OC)N(C)[C@H]3[C@@](O)(COC(=O)CC(C)C)[C@H](OC(C)=O)[C@]5(CC)C=CCN6CC[C@]43[C@@H]65)C2)C1 | 7.15 | 6.76
15 | CCCOC[C@@]1(O)[C@H](OC(C)=O)[C@]2(CC)C=CCN3CC[C@@]4(c5cc([C@@]6(C(=O)OC)C[C@@H]7C=C(CC)CN(CCc8c6[nH]c6ccccc86)C7)c(OC)cc5N(C)[C@@H]14)[C@@H]32 | 6.40 | 6.40
16 | CCC1=C[C@@H]2CN(CCc3c([nH]c4ccccc34)[C@@](C(=O)OC)(c3cc4c(cc3OC)N(C)[C@H]3[C@@](O)(COC(=O)c5ccc(OC)cc5)[C@H](OC(C)=O)[C@]5(CC)C=CCN6CC[C@]43[C@@H]65)C2)C1 | 7.53 | 6.82
17 | CCOC[C@@]1(O)[C@H](OC(C)=O)[C@]2(CC)C=CCN3CC[C@@]4(c5cc([C@@]6(C(=O)OC)C[C@@H]7C=C(CC)CN(CCc8c6[nH]c6ccccc86)C7)c(OC)cc5N(C)[C@@H]14)[C@@H]32 | 7.01 | 6.66
18 | CCC1=C[C@@H]2CN(CCc3c([nH]c4ccccc34)[C@@](C(=O)OC)(c3cc4c(cc3OC)N(C)[C@H]3[C@@](O)(COC(=O)c5ccccc5OC)[C@H](OC(C)=O)[C@]5(CC)C=CCN6CC[C@]43[C@@H]65)C2)C1 | 7.85 | 6.81
